ChEMBL document CHEMBL1944532, “Synthesis and evaluation of anticancer activity of some novel 6-aryl-2-(p-sulfamylphenyl)-pyridazin-3(2H)-ones” (Eur J Med Chem, 2012)
The source made the active and inactive calls. The rule behind the calls is not given here.

How the values were obtained:
RPMI-8226 = assay: Cytotoxicity against human RPMI8226 cells after 48 hrs by SRB assay; format: functional; conditions: RPMI-8226, 48 h
How it was run: (§1)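 NCI five-dose screen on the ~60-line human tumor panel. Cells grown in RPMI-1640 with 5% fetal calf serum and 2 mM L-glutamine, seeded at line-dependent density and preincubated 24 h. Compound added from DMSO at 10-fold dilutions from 10^-4 to 10^-8 M, continuous exposure 48 h. Growth read by sulforhodamine B protein stain. GI50, TGI and LC50 derived per line.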

EKVX = assay: Cytotoxicity against human EKVX cells after 48 hrs by SRB assay; format: functional
How it was run: (§2)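 NCI ~60-line panel in RPMI-1640 with 5% fetal calf serum and 2 mM L-glutamine, pre-incubated 24 h. Compound in DMSO tested at five 10-fold concentrations (10^-4 to 10^-8 M) with 48 h continuous exposure. Growth measured by sulforhodamine B protein assay. GI50 (50% net growth inhibition), TGI (total inhibition) and LC50 (50% net cell death) derived from dose-response.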

Malme-3M = assay: Cytotoxicity against human MALME-3M cells after 48 hrs by SRB assay; format: functional; how it was run: as §1
SK-MEL-5 [1] = assay: Cytotoxicity against human SK-MEL-5 cells after 48 hrs by SRB assay; format: functional; conditions: SK-MEL-5, 48 h
How it was run: (§3)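 NCI 60-cell-line five-dose screen. Cells were grown in 1640 medium with 5% fetal calf serum and 2 mM L-glutamine, with inoculum density set by cell line, and pre-incubated 24 h. Compound in DMSO was added at 10^-4 to 10^-8 M (10-fold steps) with 48 h continuous exposure. Growth was read by SRB protein assay, and GI50, TGI and LC50 were derived from dose-response.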

NCI-H460 = assay: Cytotoxicity against human NCI-H460 cells assessed as cell growth at 10 uM after 48 hrs by SRB assay; format: functional; conditions: NCI-H460, 48 h, read-out: Activity
How it was run: (§4)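 NCI primary single-dose screen at 10^-5 M against the full panel of about 60 human tumor cell lines. Cells were in RPMI-1640 with 5% fetal calf serum and 2 mM L-glutamine and preincubated 24 h. Compound was given in DMSO with 48 h exposure. Growth was estimated by sulforhodamine B protein assay.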

UACC-62 = assay: Antitumor activity against human UACC62 cells implanted in mouse dosed qd for 4 days by formazan dye-based hollow fiber assay; format: functional, organism-based
How it was run: (§5)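 Cells grown inside polyvinylidene fluoride hollow fibers; each line implanted into both intraperitoneal and subcutaneous compartments in mice. Compound given ip at two doses on a QD x 4 schedule. Fibers then recovered and viable cell mass measured by formazan dye conversion. Scored 2 per dose giving ≥50% reduction in viable cell mass (%T/C 50).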

LOX IMVI [2] = assay: Antitumor activity against human LOXIMVI cells implanted in mouse dosed qd for 4 days by formazan dye-based hollow fiber assay; format: functional, organism-based; how it was run: as §5
IGROV-1 [3] = assay: Cytotoxicity against human IGROV1 cells assessed as cell growth at 10 uM after 48 hrs by SRB assay; format: functional; conditions: IGROV-1, 48 h, read-out: Activity
How it was run: (§6)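 NCI primary single-dose screen at 10^-5 M against the ~60 human tumour cell line panel. Cells grown in RPMI-1640 with 5% fetal calf serum and 2 mM L-glutamine and pre-incubated 24 h before compound addition. Compound added from DMSO solution with 48 h exposure. Growth read by sulforhodamine B protein staining.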

OVCAR-5 = assay: Cytotoxicity against human OVCAR5 cells assessed as cell growth at 10 uM after 48 hrs by SRB assay; format: functional; conditions: OVCAR-5, 48 h, read-out: Activity; how it was run: as §4
KM12 = assay: Cytotoxicity against human KM12 cells assessed as cell growth at 10 uM after 48 hrs by SRB assay; format: functional; conditions: KM12, 48 h, read-out: Activity; how it was run: as §4
SK-MEL-5 [4] = assay: Cytotoxicity against human SK-MEL-5 cells assessed as cell growth at 10 uM after 48 hrs by SRB assay; format: functional; conditions: SK-MEL-5, 48 h, read-out: Activity
How it was run: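 NCI primary one-dose screen at 10^-5 M against the full panel of about 60 human tumour cell lines, run to the NCI Drug Evaluation Branch protocol.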

SK-OV-3 = assay: Cytotoxicity against human SKOV3 cells after 48 hrs by SRB assay; format: functional; conditions: SK-OV-3, 48 h; how it was run: as §3
HOP-92 = assay: Cytotoxicity against human HOP92 cells assessed as cell growth at 10 uM after 48 hrs by SRB assay; format: functional; conditions: HOP-92, 48 h, read-out: Activity; how it was run: as §6
IGROV-1 [5] = assay: Cytotoxicity against human IGROV1 cells after 48 hrs by SRB assay; format: functional; conditions: IGROV-1, 48 h; how it was run: as §2
HOP-62 = assay: Cytotoxicity against human HOP62 cells assessed as cell growth at 10 uM after 48 hrs by SRB assay; format: functional; conditions: HOP-62, 48 h, read-out: Activity; how it was run: as §6
SNB-19 = assay: Cytotoxicity against human SNB19 cells after 48 hrs by SRB assay; format: functional; conditions: SNB-19, 48 h; how it was run: as §3
LOX IMVI [6] = assay: Cytotoxicity against human LOXIMVI cells assessed as cell growth at 10 uM after 48 hrs by SRB assay; format: functional; conditions: read-out: Activity; how it was run: as §4
OVCAR-4 = assay: Cytotoxicity against human OVCAR4 cells after 48 hrs by SRB assay; format: functional; conditions: OVCAR-4, 48 h; how it was run: as §1
RXF 393 = assay: Cytotoxicity against human RXF393 cells after 48 hrs by SRB assay; format: functional; conditions: RXF 393, 48 h; how it was run: as §1
Hs-578T = assay: Cytotoxicity against human Hs578T cells assessed as cell growth at 10 uM after 48 hrs by SRB assay; format: functional; conditions: read-out: Activity; how it was run: as §6
MDA-MB-435 = assay: Cytotoxicity against human MDA-MB-435 cells assessed as cell growth at 10 uM after 48 hrs by SRB assay; format: functional; conditions: MDA-MB-435, 48 h, read-out: Activity; how it was run: as §4
NCI/ADR-RES = assay: Cytotoxicity against human NCI/ADR-RES cells assessed as cell growth at 10 uM after 48 hrs by SRB assay; format: functional; conditions: read-out: Activity; how it was run: as §4
A498 = assay: Cytotoxicity against human A498 cells after 48 hrs by SRB assay; format: functional; conditions: A498, 48 h; how it was run: as §2
SF-539 = assay: Cytotoxicity against human SF539 cells assessed as cell growth at 10 uM after 48 hrs by SRB assay; format: functional; conditions: SF-539, 48 h, read-out: Activity; how it was run: as §4

CCc1ccc(-c2ccc(=O)n(-c3ccc(S(N)(=O)=O)cc3)n2)cc1
LC50 (RPMI-8226): > 100 µM
GI50 (RPMI-8226; read-out: GI50): 0.479 µM
GI50 (RPMI-8226; read-out: pGI50 (converted)): 0.479 µM
TGI (RPMI-8226; read-out: pTGI (converted)): 8.51 µM
LC50 (50% net cell death) (EKVX): > 100 µM
GI50 (EKVX; read-out: GI50): 2.79 µM
GI50 (EKVX; read-out: pGI50 (converted)): 2.82 µM
TGI (EKVX; read-out: pTGI): > 100 µM
LC50 (Malme-3M): 75.9 µM
GI50 (Malme-3M; read-out: GI50): 0.188 µM
GI50 (Malme-3M; read-out: pGI50 (converted)): 0.186 µM
TGI (Malme-3M; read-out: pTGI (converted)): 16.2 µM
LC50 (SK-MEL-5 [1]): > 100 µM
GI50 (SK-MEL-5 [1]; read-out: GI50): 0.453 µM
GI50 (SK-MEL-5 [1]; read-out: pGI50 (converted)): 0.457 µM
TGI (SK-MEL-5 [1]; read-out: pTGI (converted)): 7.59 µM
growth at 10 µM (NCI-H460): 12.6%
Activity (UACC-62): inactive
Activity (LOX IMVI [2]): inactive
growth at 10 µM (IGROV-1 [3]): -5.72%
growth at 10 µM (OVCAR-5): 91.6%
growth at 10 µM (KM12): 13.6%
growth at 10 µM (SK-MEL-5 [4]): 12.9%
LC50 (SK-OV-3): > 100 µM
GI50 (SK-OV-3; read-out: GI50): 4.02 µM
GI50 (SK-OV-3; read-out: pGI50 (converted)): 3.98 µM
TGI (SK-OV-3; read-out: pTGI): > 100 µM
growth at 10 µM (HOP-92): 65.8%
LC50 (IGROV-1 [5]): > 100 µM
GI50 (IGROV-1 [5]; read-out: GI50): 3.81 µM
GI50 (IGROV-1 [5]; read-out: pGI50 (converted)): 3.8 µM
TGI (IGROV-1 [5]; read-out: pTGI): > 100 µM
growth at 10 µM (HOP-62): 59.9%
LC50 (SNB-19): > 100 µM
GI50 (SNB-19; read-out: GI50): 4.41 µM
GI50 (SNB-19; read-out: pGI50 (converted)): 4.37 µM
TGI (SNB-19; read-out: pTGI (converted)): 36.3 µM
growth at 10 µM (LOX IMVI [6]): 55.1%
LC50 (OVCAR-4): > 100 µM
GI50 (OVCAR-4; read-out: GI50): > 100 µM
GI50 (OVCAR-4; read-out: pGI50 (converted)): > 100 µM
TGI (OVCAR-4; read-out: pTGI): > 100 µM
LC50 (RXF 393): > 100 µM
GI50 (RXF 393; read-out: GI50): 3.51 µM
GI50 (RXF 393; read-out: pGI50 (converted)): 3.55 µM
TGI (RXF 393; read-out: pTGI (converted)): 28.2 µM
growth at 10 µM (Hs-578T): 28.6%
growth at 10 µM (MDA-MB-435): -17.9%
growth at 10 µM (NCI/ADR-RES): 1%
LC50 (A498): > 100 µM
GI50 (A498; read-out: GI50): 1.97 µM
GI50 (A498; read-out: pGI50 (converted)): 1.95 µM
TGI (A498; read-out: pTGI (converted)): 38 µM
growth at 10 µM (SF-539): 43.6%
